Measured values: ChEMBL document CHEMBL4364350, “Use of a fluorescence assay to determine relative affinities of semisynthetic aminoglycosides to small RNAs representing bacterial and mitochondrial A sites” (Bioorg Med Chem, 2019)
Values after ≈ are worked out from the molar mass of the structure shown.

Experiments:
[1] = Anti-ribosomal activity against human-bacterial hybrid ribosome containing human mitochondrial ribosome A site harboring wild type 12s rRNA assessed as inhibition of cell-free translation by dual luciferase reporter assay
[2] = Binding affinity to 5'-fluorescein-tagged human mitochondrial ribosome A site mutant duplex RNA incubated for 2 mins by fluorescence spectrophotometry analysis
Summary of the method: (§1)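 The 5'-fluorescein-labelled strand was set to 1 μM in binding buffer (10 mM HEPES pH 7.4, 150 mM NaCl, 3 mM Na2EDTA). The complementary strand was annealed at 95 °C for 1 min, then cooled slowly overnight. Aminoglycoside was added in 12–15 aliquots of 2 μL, each followed by 2 min incubation. Excitation 490 nm; 520 nm emission was volume-corrected. Fraction bound was fitted to a quadratic equation for apparent Kd, from three independent trials.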

[3] = Anti-ribosomal activity against human-bacterial hybrid ribosome containing human mitochondrial ribosome A site harboring A1555G mutant 12s rRNA assessed as inhibition of cell-free translation by dual luciferase reporter assay
[4] = Selectivity ratio of IC50 for anti-ribosomal activity against human-bacterial hybrid ribosome containing human mitochondrial ribosome A site harboring A1555G mutant 12s rRNA to IC50 for anti-ribosomal activity against bacterial 70S hybrid ribosomes
[5] = Selectivity ratio of IC50 for anti-ribosomal activity against human-bacterial hybrid ribosome containing human mitochondrial ribosome A site harboring wild type 12s rRNA to IC50 for anti-ribosomal activity against bacterial 70S hybrid ribosomes
Escherichia coli [6] = assay: Antibacterial activity against Escherichia coli AG001 incubated for overnight by broth microdilution assay; type: functional
Escherichia coli [7] = assay: Potency index, ratio of paromomycin Kd to compound Kd for 5'-fluorescein-tagged Escherichia coli ribosomal A site wt-bac duplex RNA incubated for 2 mins by fluorescence spectrophotometric analysis
[8] = tested on: human mitochondrial ribosomal A site (wild type) RNA; assay: Selectivity ratio of Kd for 5'-fluorescein-tagged human mitochondrial ribosomal A site wt-duplex RNA to Kd for 5'-fluorescein-tagged Escherichia coli ribosomal A site wt-bac duplex RNA; type: toxicity
[9] = Binding affinity to 5'-fluorescein-tagged Escherichia coli ribosomal A site wt-bac duplex RNA incubated for 2 mins by fluorescence spectrophotometric analysis; summary of the method: as §1
[10] = Binding affinity to 5'-fluorescein-tagged human mitochondrial ribosomal A site wt-duplex RNA incubated for 2 mins by fluorescence spectrophotometric analysis; summary of the method: as §1
Bacterial 70S ribosome = assay: Anti-ribosomal activity against bacterial 70S hybrid ribosomes assessed as inhibition of cell-free translation incubated for 35 mins by dual luciferase reporter assay; type: subcellular, Bacteria
[11] = tested on: human mitochondrial ribosome A site (mutant) RNA; assay: Selectivity ratio of Kd for 5'-fluorescein-tagged human mitochondrial ribosome A site mutant duplex RNA to Kd for 5'-fluorescein-tagged Escherichia coli ribosomal A site wt-bac duplex RNA; type: toxicity
[12] = Binding affinity to 5'-fluorescein-tagged bacterial ribosomal A site 27-nucleotide hairpin RNA construct by fluorescence analysis; set-up: species or system Bacteria
Escherichia coli [13] = assay: Binding affinity to 5'-fluorescein-tagged Escherichia coli ribosomal A site wt-bac duplex RNA assessed as conformational change in RNA by measuring decrease in fluorescence intensity incubated for 2 mins by fluorescence spectrophotometric analysis; summary of the method: as §1

Row | SMILES | IC50 [1] [µg/mL] | Kd [2] [nM] | IC50 [3] [µg/mL] | Ratio IC50 [4] | Ratio IC50 [5] | MIC (Escherichia coli [6]) [µg/mL] | Ratio (Escherichia coli [7]) | selectivity ratio [8] | Kd [9] [nM] | Kd [10] [nM] | IC50 (Bacterial 70S ribosome) [nM] | selectivity ratio [11] | Kd [12] [nM] | inhibition (Escherichia coli [13]) [%]
1 | CCC[C@H]1[C@H](O)[C@@H](N)[C@@H](O[C@H]2[C@H](O[C@@H]3O[C@H](CO)[C@@H](O[C@H]4O[C@@H](CN)[C@@H](O)[C@H](O)[C@H]4N)[C@H]3O)[C@@H](O)[C@H](N)C[C@@H]2N)O[C@@H]1CO | 167 (≈ 260 µM) | 5800 | 51 (≈ 79.5 µM) | 1730 | 5570 | 2 (≈ 3.12 µM) | 2.5 | 13400 | 2 | 26900 | 46.7 | 2900 |  | 
2 | CCO[C@H]1[C@H](O)[C@@H](N)[C@@H](O[C@H]2[C@H](O[C@@H]3O[C@H](CO)[C@@H](O[C@H]4O[C@@H](CN)[C@@H](O)[C@H](O)[C@H]4N)[C@H]3O)[C@@H](O)[C@H](N)C[C@@H]2N)O[C@@H]1CO | 97 (≈ 151 µM) | 8600 | 120 (≈ 186 µM) | 1500 | 1210 | 16 (≈ 24.9 µM) |  | 427 | 30 | 12800 | 124 | 287 |  | 
3 | NC[C@@H]1O[C@H](O[C@H]2[C@@H](O)[C@H](O[C@@H]3[C@@H](O)[C@H](N)C[C@H](N)[C@H]3O[C@H]3O[C@H](CO)[C@@H](O)[C@H](O)[C@H]3N)O[C@@H]2CO)[C@H](N)[C@@H](O)[C@@H]1O [PAROMOMYCIN] | 51 (≈ 82.8 µM) | 2800 | 6 (≈ 9.75 µM) | 200 | 1700 | 4 (≈ 6.5 µM) |  | 1300 | 5 | 6500 |  | 560 |  | 
4 | NC[C@@H]1O[C@H](O[C@H]2[C@@H](O)[C@H](O[C@@H]3[C@@H](O)[C@H](N)C[C@H](N)[C@H]3O[C@H]3O[C@H](CN)[C@@H](O)[C@H](O)[C@H]3N)O[C@@H]2CO)[C@H](N)[C@@H](O)[C@@H]1O [FRAMYCETIN] |  | 100 |  | 20 | 200 |  |  | 1100 | 1 | 1100 |  | 100 | 5 | 20
